In brackets after ≈: the same amount, converted by molar mass.
Assays:
Assay type in all cases: functional
Enterobacter cloacae = test: Minimum inhibitory concentration was determined in heart infusion agar medium against […] organism Enterobacter cloacae NTCC9394
Procedure, shortened: (§1)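 Agar dilution on heart infusion agar, inoculum 10^6 cells/mL, incubated 24 h at 37 °C; the MIC is read as the lowest concentration that inhibits growth.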

Enterococcus faecalis = test: Minimum inhibitory concentration was determined in heart infusion agar medium against Enterococcus faecalis ATCC 19433; procedure, shortened: as §1
Klebsiella pneumoniae = test: Minimum inhibitory concentration was determined in heart infusion agar medium against Klebsiella pneumoniae PCI 602; procedure, shortened: as §1
Citrobacter freundii = test: Minimum inhibitory concentration was determined in heart infusion agar medium against […] organism Citrobacter freundii GN7391; procedure, shortened: as §1
Staphylococcus aureus [1] = test: Minimum inhibitory concentration was determined in heart infusion agar medium against Staphylococcus aureus(MRSA); procedure, shortened: as §1
Serratia marcescens = test: Minimum inhibitory concentration was determined in heart infusion agar medium against Serratia marcescens IAM 1136; procedure, shortened: as §1
Staphylococcus aureus [2] = test: Minimum inhibitory concentration was determined in heart infusion agar medium against Staphylococcus aureus 209P JC-1; procedure, shortened: as §1
Escherichia coli [3] = test: Minimum inhibitory concentration was determined in heart infusion agar medium against […] organism Escherichia coli KC-14/RGN 823; procedure, shortened: as §1
Proteus vulgaris = test: Minimum inhibitory concentration was determined in heart infusion agar medium against Proteus vulgaris GN 7919; procedure, shortened: as §1
Pseudomonas aeruginosa = test: Minimum inhibitory concentration was determined in heart infusion agar medium against Pseudomonas aeruginosa PAO-1; procedure, shortened: as §1
Bacillus subtilis = test: Minimum inhibitory concentration was determined in heart infusion agar medium against Bacillus subtilis ATCC 6633; procedure, shortened: as §1
Escherichia coli [4] = test: Minimum inhibitory concentration was determined in heart infusion agar medium against Escherichia coli NIHJ JC-2; procedure, shortened: as §1

CC[C@H](O)[C@@H]1C(=O)N2C(C(=O)[O-])=C(S[C@@H]3CCNC3)S[C@H]12.[Na+]
MIC (Enterobacter cloacae): 0.78 µg/mL | MIC (Enterococcus faecalis): 1.56 µg/mL | MIC (Klebsiella pneumoniae): 0.39 µg/mL | MIC (Citrobacter freundii): 6.25 µg/mL | MIC (Staphylococcus aureus [1]): 3.13 µg/mL | MIC (Serratia marcescens): 3.13 µg/mL | MIC (Staphylococcus aureus [2]): 0.1 µg/mL | MIC (Escherichia coli [3]): 0.78 µg/mL | MIC (Proteus vulgaris): 0.78 µg/mL | MIC (Pseudomonas aeruginosa): 12.5 µg/mL | MIC (Bacillus subtilis): 0.05 µg/mL | MIC (Escherichia coli [4]): 0.2 µg/mL

CC[C@@H](O)[C@H]1C(=O)N2C(C(=O)[O-])=C([C@H]3CCCO3)S[C@H]12.[Na+]
MIC (Enterobacter cloacae): > 100 µg/mL | MIC (Enterococcus faecalis): 25 µg/mL | MIC (Klebsiella pneumoniae): 12.5 µg/mL | MIC (Citrobacter freundii): > 100 µg/mL | MIC (Staphylococcus aureus [1]): > 100 µg/mL | MIC (Serratia marcescens): > 100 µg/mL | MIC (Staphylococcus aureus [2]): 0.78 µg/mL | MIC (Escherichia coli [3]): 12.5 µg/mL | MIC (Proteus vulgaris): 25 µg/mL | MIC (Pseudomonas aeruginosa): > 100 µg/mL | MIC (Bacillus subtilis): 0.78 µg/mL | MIC (Escherichia coli [4]): 100 µg/mL

CC[C@H](O)[C@@H]1C(=O)N2C(C(=O)[O-])=C(c3ccccc3)S[C@H]12.[Na+]
MIC (Enterobacter cloacae): > 100 µg/mL | MIC (Enterococcus faecalis): 0.2 µg/mL | MIC (Klebsiella pneumoniae): 6.25 µg/mL | MIC (Citrobacter freundii): > 100 µg/mL | MIC (Staphylococcus aureus [1]): 12.5 µg/mL | MIC (Serratia marcescens): 50 µg/mL | MIC (Staphylococcus aureus [2]): 0.78 µg/mL | MIC (Escherichia coli [3]): 50 µg/mL | MIC (Proteus vulgaris): 1.56 µg/mL | MIC (Pseudomonas aeruginosa): 100 µg/mL | MIC (Bacillus subtilis): 0.2 µg/mL | MIC (Escherichia coli [4]): 25 µg/mL

C[C@@H](O)[C@H]1C(=O)N2C(C(=O)[O-])=C([C@H]3CCCO3)S[C@H]12.[Na+] [FAROPENEM SODIUM]
MIC (Enterobacter cloacae): 1.56 µg/mL | MIC (Enterococcus faecalis): 0.78 µg/mL | MIC (Klebsiella pneumoniae): 0.2 µg/mL | MIC (Citrobacter freundii): 25 µg/mL | MIC (Staphylococcus aureus [1]): > 100 µg/mL | MIC (Serratia marcescens): 6.25 µg/mL | MIC (Staphylococcus aureus [2]): 0.05 µg/mL | MIC (Escherichia coli [3]): 0.1 µg/mL | MIC (Proteus vulgaris): 3.13 µg/mL | MIC (Pseudomonas aeruginosa): > 100 µg/mL | MIC (Bacillus subtilis): < 0.025 µg/mL | MIC (Escherichia coli [4]): 0.1 µg/mL

CC[C@H](O)[C@@H]1C(=O)N2C(C(=O)[O-])=C([C@H]3CCCO3)S[C@H]12.[Na+]
MIC (Enterobacter cloacae): > 100 µg/mL | MIC (Enterococcus faecalis): 0.39 µg/mL | MIC (Klebsiella pneumoniae): 1.56 µg/mL | MIC (Citrobacter freundii): > 100 µg/mL | MIC (Staphylococcus aureus [1]): 6.25 µg/mL | MIC (Serratia marcescens): 25 µg/mL | MIC (Staphylococcus aureus [2]): 0.39 µg/mL | MIC (Escherichia coli [3]): > 100 µg/mL | MIC (Proteus vulgaris): 1.56 µg/mL | MIC (Pseudomonas aeruginosa): > 100 µg/mL | MIC (Bacillus subtilis): 0.05 µg/mL | MIC (Escherichia coli [4]): 3.13 µg/mL

CC(O)[C@H]1C(=O)N2C(C(=O)O)=C(SCCNC=N)C[C@H]12 (single isomer, unassigned) [IMIPENEM ANHYDROUS]
MIC (Enterobacter cloacae): 0.2 µg/mL (≈ 0.668 µM) | MIC (Enterococcus faecalis): 0.78 µg/mL (≈ 2.61 µM) | MIC (Klebsiella pneumoniae): 0.2 µg/mL (≈ 0.668 µM) | MIC (Citrobacter freundii): 0.39 µg/mL (≈ 1.3 µM) | MIC (Staphylococcus aureus [1]): > 100 µg/mL | MIC (Serratia marcescens): 0.78 µg/mL (≈ 2.61 µM) | MIC (Staphylococcus aureus [2]): < 0.025 µg/mL | MIC (Escherichia coli [3]): 0.1 µg/mL (≈ 0.334 µM) | MIC (Proteus vulgaris): 3.13 µg/mL (≈ 10.5 µM) | MIC (Pseudomonas aeruginosa): 1.56 µg/mL (≈ 5.21 µM) | MIC (Bacillus subtilis): < 0.025 µg/mL | MIC (Escherichia coli [4]): 0.2 µg/mL (≈ 0.668 µM)

C[C@@H](O)[C@H]1C(=O)N2C(C(=O)O)=C([C@H]3CCCO3)S[C@H]12 [FAROPENEM]
MIC (Enterobacter cloacae): 100 µg/mL (≈ 350 µM) | MIC (Enterococcus faecalis): 0.39 µg/mL (≈ 1.37 µM) | MIC (Klebsiella pneumoniae): 0.78 µg/mL (≈ 2.73 µM) | MIC (Citrobacter freundii): > 100 µg/mL | MIC (Staphylococcus aureus [1]): 25 µg/mL (≈ 87.6 µM) | MIC (Serratia marcescens): 25 µg/mL (≈ 87.6 µM) | MIC (Staphylococcus aureus [2]): 0.78 µg/mL (≈ 2.73 µM) | MIC (Escherichia coli [3]): 25 µg/mL (≈ 87.6 µM) | MIC (Proteus vulgaris): 1.56 µg/mL (≈ 5.47 µM) | MIC (Pseudomonas aeruginosa): > 100 µg/mL | MIC (Bacillus subtilis): 0.05 µg/mL (≈ 0.175 µM) | MIC (Escherichia coli [4]): 0.78 µg/mL (≈ 2.73 µM)

CC[C@H](O)[C@@H]1C(=O)N2C(C(=O)[O-])=C(S[C@@H]3CCN(CC(=O)c4ccccc4)C3)S[C@H]12.[Na+]
MIC (Enterobacter cloacae): 0.39 µg/mL | MIC (Enterococcus faecalis): 0.78 µg/mL | MIC (Klebsiella pneumoniae): 0.1 µg/mL | MIC (Citrobacter freundii): 6.25 µg/mL | MIC (Staphylococcus aureus [1]): 3.13 µg/mL | MIC (Serratia marcescens): 1.56 µg/mL | MIC (Staphylococcus aureus [2]): 0.1 µg/mL | MIC (Escherichia coli [3]): 0.78 µg/mL | MIC (Proteus vulgaris): 0.78 µg/mL | MIC (Pseudomonas aeruginosa): 6.25 µg/mL | MIC (Bacillus subtilis): < 0.025 µg/mL | MIC (Escherichia coli [4]): 0.2 µg/mL
